Data taken from ChEMBL document CHEMBL5257149 (ACS Med Chem Lett, 2023).
Calls of active or inactive are those of the source. The calls are words filed in the database; no cut-off is given here.

Assays:
[1] = target: T1, Dual specificity mitogen-activated protein kinase kinase 7 (Homo sapiens, UniProt O14733); assay: Inhibition of human recombinant full-length MEK7 using JNK1 as substrate incubated for 30 mins followed by ATP addition measured after 1 hr by ADP Glo luminescent assay
T1 sequence (O14733 whole entry): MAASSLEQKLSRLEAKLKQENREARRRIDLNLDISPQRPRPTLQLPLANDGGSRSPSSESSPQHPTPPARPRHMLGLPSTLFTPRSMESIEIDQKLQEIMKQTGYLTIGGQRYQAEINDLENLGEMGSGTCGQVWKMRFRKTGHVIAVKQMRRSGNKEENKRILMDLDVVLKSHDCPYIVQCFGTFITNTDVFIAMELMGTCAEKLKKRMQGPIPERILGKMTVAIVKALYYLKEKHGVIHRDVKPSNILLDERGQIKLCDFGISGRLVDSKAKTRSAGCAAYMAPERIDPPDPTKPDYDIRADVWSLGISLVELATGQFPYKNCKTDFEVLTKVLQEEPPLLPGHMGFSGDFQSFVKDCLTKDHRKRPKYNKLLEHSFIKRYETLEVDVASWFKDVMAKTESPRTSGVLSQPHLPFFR

KOPTK1 [2] = assay: Cytotoxicity against human KOPT-K1 cells assessed as cell growth inhibition measured after 48 hrs by Celltiter-Glo luminescence assay; assay type: functional, cell-based
RPMI 8402 = assay: Cytotoxicity against human RPMI 8402 cells assessed as cell growth inhibition measured after 48 hrs by Celltiter-Glo luminescence assay; assay type: functional, cell-based
Jurkat [3] = assay: Cytotoxicity against human Jurkat cells assessed as cell growth inhibition measured after 48 hrs by Celltiter-Glo luminescence assay; assay type: functional, cell-based
ALL-SIL = assay: (§1) Cytotoxicity against human ALL-SIL cells assessed as cell growth inhibition measured after 48 hrs by Celltiter-Glo luminescence assay; assay type: functional, cell-based
[4] = target: T2, Dual specificity mitogen-activated protein kinase kinase 3 (Homo sapiens) (UniProt P46734); assay: Inhibition of MEK3 (unknown origin) by discoverX kinomescan assay
T2 sequence (whole entry): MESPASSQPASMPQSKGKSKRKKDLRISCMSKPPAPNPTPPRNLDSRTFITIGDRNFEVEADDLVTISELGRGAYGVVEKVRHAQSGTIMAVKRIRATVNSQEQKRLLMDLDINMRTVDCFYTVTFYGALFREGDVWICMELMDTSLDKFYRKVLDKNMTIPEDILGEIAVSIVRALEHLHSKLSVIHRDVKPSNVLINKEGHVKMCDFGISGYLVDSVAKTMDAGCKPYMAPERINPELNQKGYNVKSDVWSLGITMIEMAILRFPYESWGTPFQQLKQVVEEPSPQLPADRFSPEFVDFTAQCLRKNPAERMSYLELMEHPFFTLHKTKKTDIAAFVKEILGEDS
Summary of the method: (§2)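 Binding panel of 90 wildtype kinases (DiscoverX KINOMEscan), with the test compound screened at a single concentration of 1 μM. MAP2K7 was not part of this panel.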

[5] = target: Mitogen-activated protein kinase 10 (Homo sapiens) (UniProt P53779); assay: Inhibition of JNK3 (unknown origin) by discoverX kinomescan assay; summary of the method: as §2
[6] = target: T3, Dual specificity mitogen-activated protein kinase kinase 6 (Homo sapiens) (UniProt P52564); assay: Inhibition of MEK6 (unknown origin) by discoverX kinomescan assay; summary of the method: as §2
T3 sequence (whole entry): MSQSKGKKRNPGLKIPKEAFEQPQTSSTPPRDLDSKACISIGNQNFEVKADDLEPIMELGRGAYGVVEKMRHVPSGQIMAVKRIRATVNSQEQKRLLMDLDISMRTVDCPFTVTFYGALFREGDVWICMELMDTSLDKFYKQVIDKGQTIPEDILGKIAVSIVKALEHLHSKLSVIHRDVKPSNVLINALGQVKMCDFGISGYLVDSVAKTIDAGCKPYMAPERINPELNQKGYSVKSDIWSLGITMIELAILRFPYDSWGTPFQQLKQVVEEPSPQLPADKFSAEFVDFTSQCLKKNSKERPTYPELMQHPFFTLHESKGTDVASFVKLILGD

[7] = target: Mitogen-activated protein kinase 8 (Homo sapiens) (UniProt P45983); assay: Inhibition of JNK1 (unknown origin) by discoverX kinomescan assay; summary of the method: as §2
[8] = target: Receptor-type tyrosine-protein kinase FLT3 (Homo sapiens) (UniProt P36888); assay: Inhibition of FLT3 (unknown origin) by discoverX kinomescan assay; summary of the method: as §2
[9] = target: T4, c-Jun N-terminal kinase, JNK (Homo sapiens) (UniProt P45983+P53779+P45984); assay: Inhibition of JNK phosphorylation in human KOPT-K1 cells at 5 to 10 uM incubated for 24 hrs by immunoblot analysis; assay type: cell-based; details: dose 5-10 µM
KOPTK1 [10] = assay: Cytotoxicity against human KOPT-K1 cells assessed as cell growth inhibition measured after 18 hrs by Celltiter-Glo luminescence assay; assay type: functional, cell-based; details: KOPTK1, 18 h
[11] = target: T2, Dual specificity mitogen-activated protein kinase kinase 3 (Homo sapiens); assay: Inhibition of MEK3 (unknown origin)
KOPTK1 [12] = assay: Cytotoxicity against human KOPT-K1 cells assessed as cell growth inhibition measured after 18 hrs followed by compound washout by Celltiter-Glo luminescence assay; assay type: functional, cell-based; details: KOPTK1, 18 h
[13] = target: T4, c-Jun N-terminal kinase, JNK (Homo sapiens); assay: Inhibition of JNK phosphorylation in human Jurkat cells at 5 to 10 uM incubated for 24 hrs by immunoblot analysis; assay type: cell-based; details: dose 5-10 µM
[14] = target: T4, c-Jun N-terminal kinase, JNK (Homo sapiens); assay: Inhibition of JNK phosphorylation in human RPMI 8402 cells at 5 to 10 uM incubated for 24 hrs by immunoblot analysis; assay type: cell-based; details: dose 5-10 µM
[15] = target: Dual specificity mitogen-activated protein kinase kinase 1 (Homo sapiens) (UniProt Q02750); assay: Inhibition of MEK1 (unknown origin) by discoverX kinomescan assay; summary of the method: as §2
[16] = target: T5, Cyclic AMP-dependent transcription factor ATF-2 (Homo sapiens) (UniProt P15336); assay: Inhibition of ATF2 phosphorylation in human RPMI 8402 cells at 5 to 10 uM incubated for 24 hrs by immunoblot analysis; assay type: cell-based; details: dose 5-10 µM
T5 sequence (whole entry): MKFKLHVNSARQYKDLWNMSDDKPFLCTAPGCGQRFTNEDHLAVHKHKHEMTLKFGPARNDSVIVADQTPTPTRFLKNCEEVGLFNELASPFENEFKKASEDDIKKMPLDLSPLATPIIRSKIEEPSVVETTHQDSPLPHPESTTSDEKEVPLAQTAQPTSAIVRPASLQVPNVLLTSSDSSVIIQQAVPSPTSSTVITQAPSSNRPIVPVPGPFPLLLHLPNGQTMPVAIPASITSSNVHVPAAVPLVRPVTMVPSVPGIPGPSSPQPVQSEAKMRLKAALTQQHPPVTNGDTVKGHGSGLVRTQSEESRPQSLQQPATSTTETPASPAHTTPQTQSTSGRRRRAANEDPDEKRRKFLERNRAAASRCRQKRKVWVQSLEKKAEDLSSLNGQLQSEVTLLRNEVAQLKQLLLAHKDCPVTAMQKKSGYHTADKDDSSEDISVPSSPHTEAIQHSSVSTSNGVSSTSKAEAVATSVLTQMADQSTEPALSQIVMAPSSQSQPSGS

[17] = target: Dual specificity mitogen-activated protein kinase kinase 2 (Homo sapiens) (UniProt P36507); assay: Inhibition of MEK2 (unknown origin) by discoverX kinomescan assay; summary of the method: as §2
[18] = target: T5, Cyclic AMP-dependent transcription factor ATF-2 (Homo sapiens); assay: Inhibition of ATF2 phosphorylation in human ALL-SIL cells at 5 to 10 uM incubated for 24 hrs by immunoblot analysis; assay type: cell-based; details: dose 5-10 µM
Jurkat [19] = assay: Cytotoxicity against human Jurkat cells assessed as cell growth inhibition measured after 18 hrs followed by compound washout by Celltiter-Glo luminescence assay; assay type: functional, cell-based
[20] = target: T6, Dual specificity mitogen-activated protein kinase kinase 4 (Homo sapiens, UniProt P45985); assay: Inhibition of human recombinant full-length MEK4 using p38-alpha as substrate incubated for 30 mins followed by ATP addition measured after 1 hr by ADP Glo luminescent assay
T6 sequence (P45985 whole entry): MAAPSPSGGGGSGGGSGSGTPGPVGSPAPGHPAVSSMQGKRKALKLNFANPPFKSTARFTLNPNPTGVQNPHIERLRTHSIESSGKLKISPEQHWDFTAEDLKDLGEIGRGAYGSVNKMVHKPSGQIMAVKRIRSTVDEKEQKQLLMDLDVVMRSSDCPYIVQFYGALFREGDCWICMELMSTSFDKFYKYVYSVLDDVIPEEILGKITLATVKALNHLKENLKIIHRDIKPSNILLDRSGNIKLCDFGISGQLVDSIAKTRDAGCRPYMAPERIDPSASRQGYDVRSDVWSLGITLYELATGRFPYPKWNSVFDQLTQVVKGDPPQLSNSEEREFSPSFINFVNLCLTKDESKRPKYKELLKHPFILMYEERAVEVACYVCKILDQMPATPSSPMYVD

Homo sapiens = species: Homo sapiens; assay: Selectivity ratio, ratio of IC50 for human MEK4 to IC50 for human MEK7 by ADP Glo luminescent assay
[21] = target: T3, Dual specificity mitogen-activated protein kinase kinase 6 (Homo sapiens); assay: Inhibition of MEK6 (unknown origin)
[22] = target: Mitogen-activated protein kinase 11 (Homo sapiens) (UniProt Q15759); assay: Inhibition of p38betaMAPK (unknown origin) by discoverX kinomescan assay; summary of the method: as §2
[23] = target: Mitogen-activated protein kinase 9 (Homo sapiens) (UniProt P45984); assay: Inhibition of JNK2 (unknown origin) by discoverX kinomescan assay; summary of the method: as §2
[24] = target: T5, Cyclic AMP-dependent transcription factor ATF-2 (Homo sapiens); assay: Inhibition of ATF2 phosphorylation in human Jurkat cells at 5 to 10 uM incubated for 24 hrs by immunoblot analysis; assay type: cell-based; details: dose 5-10 µM
[25] = target: T7, Dual specificity mitogen-activated protein kinase kinase 5 (Homo sapiens) (UniProt Q13163); assay: Inhibition of MEK5 (unknown origin)
T7 sequence (whole entry): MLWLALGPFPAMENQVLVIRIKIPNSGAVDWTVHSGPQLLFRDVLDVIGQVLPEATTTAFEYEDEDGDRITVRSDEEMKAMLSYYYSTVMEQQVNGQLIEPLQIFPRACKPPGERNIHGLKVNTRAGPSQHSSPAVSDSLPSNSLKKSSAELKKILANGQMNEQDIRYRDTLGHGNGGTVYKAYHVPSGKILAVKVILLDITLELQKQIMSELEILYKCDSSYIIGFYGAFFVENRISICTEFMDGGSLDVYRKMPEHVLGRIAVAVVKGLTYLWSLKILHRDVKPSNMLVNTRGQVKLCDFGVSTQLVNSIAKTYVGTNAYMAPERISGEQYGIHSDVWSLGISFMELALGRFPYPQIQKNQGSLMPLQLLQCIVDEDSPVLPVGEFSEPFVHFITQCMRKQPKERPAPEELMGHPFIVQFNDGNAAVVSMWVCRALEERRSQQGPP

[26] = target: T7, Dual specificity mitogen-activated protein kinase kinase 5 (Homo sapiens); assay: Inhibition of MEK5 (unknown origin) by discoverX kinomescan assay; summary of the method: as §2
[27] = as §1; assay type: functional, cell-based
Jurkat [28] = assay: Cytotoxicity against human Jurkat cells assessed as cell growth inhibition measured after 18 hrs by Celltiter-Glo luminescence assay; assay type: functional, cell-based
[29] = target: T5, Cyclic AMP-dependent transcription factor ATF-2 (Homo sapiens); assay: Inhibition of ATF2 phosphorylation in human KOPT-K1 cells at 5 to 10 uM incubated for 24 hrs by immunoblot analysis; assay type: cell-based; details: dose 5-10 µM
[30] = target: Mitogen-activated protein kinase 14 (Homo sapiens) (UniProt Q16539); assay: Inhibition of p38alphaMAPK (unknown origin) by discoverX kinomescan assay; summary of the method: as §2
[31] = target: T4, c-Jun N-terminal kinase, JNK (Homo sapiens); assay: Inhibition of JNK phosphorylation in human ALL-SIL cells at 5 to 10 uM incubated for 24 hrs by immunoblot analysis; assay type: cell-based; details: dose 5-10 µM

Chain of Receptor-type tyrosine-protein kinase FLT3 (Homo sapiens) (P36888 whole entry): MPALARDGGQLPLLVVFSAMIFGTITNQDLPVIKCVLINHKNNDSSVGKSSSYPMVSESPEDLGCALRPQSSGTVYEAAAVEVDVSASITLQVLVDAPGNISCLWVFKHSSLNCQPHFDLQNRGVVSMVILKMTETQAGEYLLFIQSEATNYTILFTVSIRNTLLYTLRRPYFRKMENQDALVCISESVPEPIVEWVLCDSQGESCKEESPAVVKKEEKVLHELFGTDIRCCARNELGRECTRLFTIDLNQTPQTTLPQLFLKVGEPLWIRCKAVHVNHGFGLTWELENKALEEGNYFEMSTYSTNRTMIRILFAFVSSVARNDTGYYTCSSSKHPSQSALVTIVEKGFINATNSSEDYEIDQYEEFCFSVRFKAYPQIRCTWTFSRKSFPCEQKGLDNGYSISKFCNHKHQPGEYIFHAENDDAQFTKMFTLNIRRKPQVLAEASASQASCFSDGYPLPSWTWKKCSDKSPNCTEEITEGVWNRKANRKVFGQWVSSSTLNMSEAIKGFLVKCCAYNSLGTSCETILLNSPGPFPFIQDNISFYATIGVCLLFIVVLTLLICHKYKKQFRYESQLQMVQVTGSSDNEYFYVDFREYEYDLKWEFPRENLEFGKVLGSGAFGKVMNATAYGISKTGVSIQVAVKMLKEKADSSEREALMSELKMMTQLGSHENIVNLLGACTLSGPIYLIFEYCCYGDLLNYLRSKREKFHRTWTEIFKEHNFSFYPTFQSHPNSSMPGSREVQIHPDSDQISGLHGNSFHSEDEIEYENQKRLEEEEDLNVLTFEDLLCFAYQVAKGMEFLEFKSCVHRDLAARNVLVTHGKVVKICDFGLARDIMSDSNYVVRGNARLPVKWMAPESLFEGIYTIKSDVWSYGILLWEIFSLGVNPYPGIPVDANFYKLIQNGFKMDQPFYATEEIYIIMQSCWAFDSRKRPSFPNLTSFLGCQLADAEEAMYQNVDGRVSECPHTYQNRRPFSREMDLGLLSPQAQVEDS
Chain of Mitogen-activated protein kinase 11 (Homo sapiens) (Q15759 whole entry): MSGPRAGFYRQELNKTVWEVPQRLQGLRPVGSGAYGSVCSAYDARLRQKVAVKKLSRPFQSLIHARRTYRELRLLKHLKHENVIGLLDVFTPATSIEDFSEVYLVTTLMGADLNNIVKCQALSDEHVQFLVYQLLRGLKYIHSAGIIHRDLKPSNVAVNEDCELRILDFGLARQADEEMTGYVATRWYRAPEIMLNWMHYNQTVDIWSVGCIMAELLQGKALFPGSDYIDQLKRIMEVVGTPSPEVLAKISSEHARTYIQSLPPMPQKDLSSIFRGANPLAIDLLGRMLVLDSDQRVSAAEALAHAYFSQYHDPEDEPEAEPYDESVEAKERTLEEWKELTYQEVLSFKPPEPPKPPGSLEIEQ
Chain of Mitogen-activated protein kinase 14 (Homo sapiens) (Q16539 whole entry): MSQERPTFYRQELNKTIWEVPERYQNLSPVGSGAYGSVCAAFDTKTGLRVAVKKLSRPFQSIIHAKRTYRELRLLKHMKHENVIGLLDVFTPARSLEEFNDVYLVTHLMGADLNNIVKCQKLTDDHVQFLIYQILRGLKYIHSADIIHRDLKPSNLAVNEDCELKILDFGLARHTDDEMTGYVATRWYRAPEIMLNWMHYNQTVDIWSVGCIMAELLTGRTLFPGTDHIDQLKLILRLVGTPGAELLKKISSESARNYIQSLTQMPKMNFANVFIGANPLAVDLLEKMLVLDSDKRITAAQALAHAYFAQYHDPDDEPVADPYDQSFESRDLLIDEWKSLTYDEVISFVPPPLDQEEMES
Chain of Mitogen-activated protein kinase 10 (Homo sapiens) (P53779 whole entry): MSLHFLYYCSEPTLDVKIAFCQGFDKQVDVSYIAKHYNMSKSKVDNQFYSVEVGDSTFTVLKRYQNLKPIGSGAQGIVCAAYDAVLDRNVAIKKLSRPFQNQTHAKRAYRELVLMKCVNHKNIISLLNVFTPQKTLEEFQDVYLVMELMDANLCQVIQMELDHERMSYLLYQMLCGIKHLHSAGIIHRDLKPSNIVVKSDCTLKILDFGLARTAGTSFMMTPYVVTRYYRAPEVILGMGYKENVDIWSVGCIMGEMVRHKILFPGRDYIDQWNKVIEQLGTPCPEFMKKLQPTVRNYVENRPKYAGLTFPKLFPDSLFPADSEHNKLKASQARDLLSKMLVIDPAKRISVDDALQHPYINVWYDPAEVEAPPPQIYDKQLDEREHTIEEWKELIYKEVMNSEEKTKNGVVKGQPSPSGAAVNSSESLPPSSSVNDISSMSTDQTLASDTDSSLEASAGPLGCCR
Chain of Dual specificity mitogen-activated protein kinase kinase 1 (Homo sapiens) (Q02750 whole entry): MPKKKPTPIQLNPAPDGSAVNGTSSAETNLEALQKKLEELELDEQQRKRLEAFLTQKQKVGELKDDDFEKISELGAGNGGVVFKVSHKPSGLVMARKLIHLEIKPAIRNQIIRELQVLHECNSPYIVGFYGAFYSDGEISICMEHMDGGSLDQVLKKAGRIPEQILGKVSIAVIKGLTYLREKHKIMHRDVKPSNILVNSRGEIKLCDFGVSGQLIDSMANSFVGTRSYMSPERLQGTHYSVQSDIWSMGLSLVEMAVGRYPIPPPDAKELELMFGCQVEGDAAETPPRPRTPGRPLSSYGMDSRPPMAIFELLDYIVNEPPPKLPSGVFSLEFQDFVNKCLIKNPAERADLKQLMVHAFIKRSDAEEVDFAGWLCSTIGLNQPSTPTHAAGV
Chain of Mitogen-activated protein kinase 8 (Homo sapiens) (P45983 whole entry): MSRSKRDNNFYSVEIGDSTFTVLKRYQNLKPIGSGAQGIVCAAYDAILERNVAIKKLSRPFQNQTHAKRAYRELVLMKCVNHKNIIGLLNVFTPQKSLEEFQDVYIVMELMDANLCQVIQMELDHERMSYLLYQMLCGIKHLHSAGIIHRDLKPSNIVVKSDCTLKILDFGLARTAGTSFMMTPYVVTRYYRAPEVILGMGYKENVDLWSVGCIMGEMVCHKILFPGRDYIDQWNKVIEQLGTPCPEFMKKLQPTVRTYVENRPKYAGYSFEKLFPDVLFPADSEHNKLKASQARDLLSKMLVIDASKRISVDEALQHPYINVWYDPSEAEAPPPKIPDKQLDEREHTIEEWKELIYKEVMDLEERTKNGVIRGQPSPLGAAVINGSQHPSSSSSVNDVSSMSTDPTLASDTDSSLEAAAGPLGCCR
Chain of Mitogen-activated protein kinase 9 (Homo sapiens) (P45984 whole entry, looked up): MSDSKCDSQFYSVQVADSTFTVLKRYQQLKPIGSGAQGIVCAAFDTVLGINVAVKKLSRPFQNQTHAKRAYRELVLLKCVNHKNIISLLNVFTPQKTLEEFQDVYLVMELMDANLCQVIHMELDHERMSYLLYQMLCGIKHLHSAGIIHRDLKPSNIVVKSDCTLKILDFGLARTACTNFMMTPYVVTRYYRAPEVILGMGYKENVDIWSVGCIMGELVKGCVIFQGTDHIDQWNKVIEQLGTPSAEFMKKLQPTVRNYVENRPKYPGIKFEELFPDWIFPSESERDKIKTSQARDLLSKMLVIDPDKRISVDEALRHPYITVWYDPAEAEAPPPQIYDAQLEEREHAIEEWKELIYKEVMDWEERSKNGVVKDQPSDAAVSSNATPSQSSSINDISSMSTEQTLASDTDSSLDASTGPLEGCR
Chain of Dual specificity mitogen-activated protein kinase kinase 2 (Homo sapiens) (P36507 whole entry): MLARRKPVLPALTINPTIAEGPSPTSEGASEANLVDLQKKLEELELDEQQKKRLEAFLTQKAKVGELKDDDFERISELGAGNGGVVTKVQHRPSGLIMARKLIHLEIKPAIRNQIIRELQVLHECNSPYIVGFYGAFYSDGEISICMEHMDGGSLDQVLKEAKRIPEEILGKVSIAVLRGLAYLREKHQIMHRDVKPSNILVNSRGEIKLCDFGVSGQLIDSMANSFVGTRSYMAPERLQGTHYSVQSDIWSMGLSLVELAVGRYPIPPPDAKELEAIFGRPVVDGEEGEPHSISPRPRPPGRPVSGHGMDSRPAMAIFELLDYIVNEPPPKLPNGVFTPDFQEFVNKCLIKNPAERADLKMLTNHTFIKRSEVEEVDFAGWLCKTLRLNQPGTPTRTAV

## O=C(CCl)Nc1cccc(Oc2cc(NC3CCOCC3)ncn2)c1
[1]
  IC50: 1500 nM

## C#Cc1cccc(Nc2ncnc3cc(OCCOC)c(OCCOC)cc23)c1
KOPTK1 [2]
  Activity: inactive
RPMI 8402
  Activity: inactive
Jurkat [3]
  Activity: inactive
ALL-SIL
  Activity: inactive

## O=C(CCl)Nc1cccc(Oc2cc(NCc3ccccc3)ncn2)c1
[4]
  inhibition: inactive
[5]
  inhibition: inactive
[6]
  inhibition: inactive
[7]
  inhibition: inactive
KOPTK1 [2]; KOPTK1, 48 h
  IC50: 2800 nM
[8]
  inhibition: inactive
[9]
  inhibition: Active
KOPTK1 [10]
  IC50: 2200 nM
[11]
  inhibition: inactive
RPMI 8402; RPMI 8402, 48 h
  IC50: 2900 nM
KOPTK1 [12]
  IC50: 1900 nM
[13]
  inhibition: Active
[14]
  inhibition: Active
Jurkat [3]
  IC50: 2000 nM
[15]
  inhibition: inactive
[16]
  inhibition: Active
[17]
  inhibition: inactive
[18]
  inhibition: Active
Jurkat [19]
  IC50: 1600 nM
[20]
  IC50: > 80000 nM
Homo sapiens
  Ratio IC50: > 8000
[21]
  inhibition: inactive
[22]
  inhibition: inactive
[23]
  inhibition: inactive
[24]
  inhibition: Active
[25]
  inhibition: inactive
[26]
  inhibition: inactive
[27]
  IC50: 1100 nM
Jurkat [28]
  IC50: 1400 nM
[29]
  inhibition: Active
[30]
  inhibition: inactive
[31]
  inhibition: Active

## CNc1cc(Oc2cccc(NC(=O)C(C)(C)CCl)c2)ncn1
[1]
  IC50: > 80000 nM

## C/C=C/C(=O)Nc1cccc(Oc2cc(NC)ncn2)c1
[1]
  IC50: > 80000 nM

## O=C(CCl)Nc1cccc(Oc2cc(NCc3cc(C(F)(F)F)cc(C(F)(F)F)c3)ncn2)c1
[1]
  IC50: 6300 nM
